Our source for the Fold change values is ChEMBL document CHEMBL1144585, “Synthesis and evaluation of N-acetyl-L-tyrosine based compounds as PPARalpha selective activators” (Eur J Med Chem, 2007).

Structures are written as SMILES.

The target of assay [1] is T1, Peroxisome proliferator-activated receptor alpha (Homo sapiens) (UniProt Q07869).
T1 sequence (whole entry): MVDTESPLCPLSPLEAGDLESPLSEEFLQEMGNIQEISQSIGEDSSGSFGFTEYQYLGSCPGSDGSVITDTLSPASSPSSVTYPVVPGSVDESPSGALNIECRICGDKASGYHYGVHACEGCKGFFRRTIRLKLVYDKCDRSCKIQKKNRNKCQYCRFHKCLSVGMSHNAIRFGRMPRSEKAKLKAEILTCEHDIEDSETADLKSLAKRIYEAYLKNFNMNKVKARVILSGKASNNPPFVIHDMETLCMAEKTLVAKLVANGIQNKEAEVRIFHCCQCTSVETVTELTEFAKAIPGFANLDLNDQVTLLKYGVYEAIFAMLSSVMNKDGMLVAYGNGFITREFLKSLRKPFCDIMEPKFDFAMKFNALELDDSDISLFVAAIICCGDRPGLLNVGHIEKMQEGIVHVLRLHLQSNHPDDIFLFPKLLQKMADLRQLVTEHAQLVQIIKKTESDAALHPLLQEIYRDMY
Briefly: Agonist activity at human recombinant PPARalpha at 50 uM by GAL4 transactivation assay relative to control. It counts as functional. The gist of the method:
(§1)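 Cell-based transcription assay: cells transfected with a GAL4–PPAR chimeric receptor expression plasmid, with luciferase gene activation as the read-out. PPARα was tested at 50 µM against WY 14,643 as the reference. PPARγ was tested at 30 µM against rosiglitazone as the reference. Values are fold activation at the same concentration.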

Assay [2] addresses T2, Peroxisome proliferator-activated receptor gamma (Homo sapiens) (UniProt P37231).
T2 sequence (whole entry): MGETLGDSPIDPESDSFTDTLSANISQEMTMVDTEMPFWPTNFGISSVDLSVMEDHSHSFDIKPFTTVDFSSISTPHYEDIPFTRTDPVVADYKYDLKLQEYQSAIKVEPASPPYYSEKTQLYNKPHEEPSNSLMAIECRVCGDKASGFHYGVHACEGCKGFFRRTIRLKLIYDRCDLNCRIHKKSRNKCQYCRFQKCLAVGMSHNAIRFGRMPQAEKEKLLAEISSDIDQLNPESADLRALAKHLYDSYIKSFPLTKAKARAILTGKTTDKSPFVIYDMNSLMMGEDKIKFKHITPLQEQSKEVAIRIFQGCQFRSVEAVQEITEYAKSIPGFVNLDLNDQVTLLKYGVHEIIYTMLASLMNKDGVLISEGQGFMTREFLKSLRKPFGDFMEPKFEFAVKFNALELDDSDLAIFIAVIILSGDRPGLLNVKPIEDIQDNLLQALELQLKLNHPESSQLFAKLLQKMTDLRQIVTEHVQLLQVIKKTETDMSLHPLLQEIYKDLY
Briefly: Agonist activity at human recombinant PPARgamma at 30 uM by GAL4 transactivation assay relative to control. It counts as functional. The gist of the method: as §1

Regarding `CCOC(=O)[C@H](Cc1ccc(OCCn2c3ccccc3c3ccccc32)cc1)NC(C)=O`, the results for the Fold change in assay [1] and in assay [2] were 1.6 and 5.4, respectively.

Regarding `CC(=O)N[C@@H](Cc1ccc(OCCn2c3ccccc3c3ccccc32)cc1)C(=O)O`, the Fold change in assay [1] was 3.4; in assay [2] it was 4.2. The like results for `CCOC(=O)[C@H](Cc1ccc(OCc2ccc(Cl)cc2)cc1)NC(C)=O` were, in that order, 2 and 1. The like results for `CCOC(=O)[C@H](Cc1ccc(OCc2ccc(OC)cc2)cc1)NC(C)=O` were, in that order, 2.4 and 1.3. The like results for `CC(=O)N[C@@H](Cc1ccc(OCc2c3ccccc3cc3ccccc23)cc1)C(=O)O` were, in that order, 3.1 and 1.3. With `CCOC(=O)[C@H](Cc1ccc(OCCN(CC)c2cccc(C)c2)cc1)NC(C)=O`, the Fold change in assay [1] came to 2.9; in assay [2], 1.1.

In the case of `CCOC(=O)[C@H](Cc1ccc(OCCC(=O)Nc2ccccc2C(F)(F)F)cc1)NC(C)=O`, the Fold change in assay [1] amounted to 1; in assay [2], 1.8.

For `Cc1cccc(Nc2cc(Cl)nc(SCC(=O)O)n2)c1C`, the Fold change in assay [1] is 4.2. In the case of `CN(CCOc1ccc(CC2SC(=O)NC2=O)cc1)c1ccccn1` (stereo not given), in assay [2], the Fold change was 27.2. For the compound `CC(=O)N[C@@H](Cc1ccc(OCCC(=O)Nc2ccccc2C(F)(F)F)cc1)C(=O)O`, the Fold change was determined as 2.5 in assay [1] and 1.2 in assay [2]. The like results for `CC(=O)N[C@@H](Cc1ccc(OCCOc2ccc(C(=O)c3ccc(Cl)cc3)cc2)cc1)C(=O)O` were, in that order, 4.6 and 2.4. The like results for `CCOC(=O)[C@H](Cc1ccc(OCc2c3ccccc3cc3ccccc23)cc1)NC(C)=O` were, in that order, 2.3 and 0.8. Turning to `CCOC(=O)[C@H](Cc1ccc(OCCOc2ccc(C(=O)c3ccc(Cl)cc3)cc2)cc1)NC(C)=O`, the Fold change in assay [1] turned out to be 3.3; in assay [2] it was 0.9. For the compound `CCN(CCOc1ccc(C[C@H](NC(C)=O)C(=O)O)cc1)c1cccc(C)c1`, the Fold change in assay [1] was determined as 3.2; in assay [2] it was 1.4. For `CC(=O)N[C@@H](Cc1ccc(OCc2ccc(Cl)cc2)cc1)C(=O)O`, the results for the Fold change in assay [1] and in assay [2] were 3 and 1.9, respectively. The like results for `COc1ccc(COc2ccc(C[C@H](NC(C)=O)C(=O)O)cc2)cc1` were, in that order, 4.4 and 5.4.
